Compounds with a hit are over-represented: about 1.7% of the library has one in this group of screens.
CAL PDZ FP-1: human CAL PDZ-peptide interaction inhibition | hit rate 0.02% among 330,000 | inhibition, % at 20 µM | AID 504414 | purified CAL PDZ, TMR-peptide fluorescence polarization, 1 h;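 active = highest replicate inhibition of at least 40%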;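 note: plate controls were DMSO neutral control wells for no effect and unlabeled competitor peptide control wells for full effect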
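Assay system – tagged CAL PDZ protein CerCALP, purified · Timing – 1 h at RT · Compound – single point, 20 µM · Measured by – fluorescence polarization from S- and P-plane intensities, G-factor corrected · Evaluation – inhibition from polarization loss · Probe or stimulus – TMR reporter peptide T*-PRC34 · Buffer or medium – pH 7.4 phosphate-saline buffer, reducing agent, detergent, IgG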
AI-2 QS mod: Vibrio harveyi AI-2 quorum sensing modulation | Vibrio harveyi JMH597 AI-2 luminescence/OD600 ratio, 9 h; stronger effect = lower value; strain lacks LuxN and CqsS sensors; 0 = neutral-control median | activity change, % at 7.5 µM | hit rate 0.4% among 300,000; in the data active = activity change below about -75%, passing the limit was not always enough;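 note: luminescence divided by OD600 gain over 9 h not by final OD600 alone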
ARNT-TACC3 inh: disrupts binding between human ARNT and TACC3. Q9Y6A5. hit rate 0.66% among 390,000. AlphaScreen His-ARNT PAS-B/GST-TACC3 binding, luminescence; TACC3 fragment carries E629A point mutation. inhibition, % at 9.99 µM;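 active = mean inhibition of replicates at least 50% and at least half of replicates each reaching 50%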;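 note: 0% = complete ARNT plus TACC3 wells and 100% = ARNT alone without TACC3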
CAL PDZ FP-2: blocks peptide binding to the human CAL PDZ domain; Q9HD26; hit rate 0.92% among 300,000; inhibition, % at 24.9 µM; purified CAL PDZ, TMR-peptide fluorescence polarization, 1 h; AID 602252;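 active = mean inhibition of at least 30% with at least half of replicates also reaching 30%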;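 note: 0% = DMSO neutral control and 100% = excess unlabeled competitor peptide PRC23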
Rce1 inh: blocks yeast Ras-converting enzyme. yeast membranes, quenched prenylated peptide cleavage fluorescence. calls only. hit rate 0.27% among 290,000. AID 2563;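 active = fall in fluorescence gain of 50% or more versus controls, with final raw signal at or below 3038400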;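 note: plate controls were neutral control wells for no effect and wells lacking membranes for full effect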
Target sequence (Q03530 whole entry, looked up): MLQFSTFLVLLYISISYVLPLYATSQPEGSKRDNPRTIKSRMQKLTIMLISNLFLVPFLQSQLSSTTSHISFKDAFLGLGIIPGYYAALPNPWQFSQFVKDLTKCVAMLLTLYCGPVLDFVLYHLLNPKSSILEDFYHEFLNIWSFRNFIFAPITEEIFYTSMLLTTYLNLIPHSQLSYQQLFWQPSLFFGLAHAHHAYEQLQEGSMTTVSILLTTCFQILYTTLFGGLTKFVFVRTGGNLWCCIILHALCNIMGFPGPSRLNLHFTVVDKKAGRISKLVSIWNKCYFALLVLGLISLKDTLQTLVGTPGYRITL
ARNT Alpha ctr-1: counter-screen for ARNT/TACC3 inhibitors: AlphaScreen artifacts; His-ARNT PASB-GST AlphaScreen artifact counter-screen, luminescence; hit rate 50% among 1,200; AID 651705; AC50, µM (highest dose often 68 µM), for the others: at the highest dose activity change, negative = signal decrease; shares compounds with ARNT-TACC3 inh;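 active = every separate test run was called active for a drop in luminescence, with AC50 within twice the top valid dose, actives reach about 71 µM in these data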
ARNT Alpha ctr-2: counter-screen for ARNT-TACC3 inhibitors: AlphaScreen artifacts; Dual-tagged His-ARNT PASB-GST AlphaScreen artifact counter-screen; AC50, µM; shares compounds with ARNT-TACC3 inh; hit rate 70% among 45;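 active = luminescence drop, with half-maximal potency fitted within twice the sample's top valid dose, cut at about 70 µM in these data; inactive = the rest, including signal moving the wrong way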
Starred values were filed as active, the others as inactive; i = inactive; nt = no result shown; + = active, no number; [ ] = another dose, or the depositor's remark.

SMILES	CAL PDZ FP-1	AI-2 QS mod	ARNT-TACC3 inh	CAL PDZ FP-2	Rce1 inh	ARNT Alpha ctr-1	others
O=C(N/N=C/c1cc(Cl)ccc1O)c1cccnc1	-2	-40	58*	-4	i	60µM*
CC(Oc1ccc(F)cc1)C(=O)Nc1nc(-c2ccccn2)cs1 (centres undefined)	-2	20	63*	6	i	66µM*
O=C(C[C@H]1C=C[C@@H](NC(=O)Nc2ccc3c(c2)OCO3)[C@H](CO)O1)NCc1ccc(Cl)cc1	nt	nt	24*	nt	nt	-16%[42 µM]
CSc1ccc(/C=C(/NC(=O)c2ccco2)C(=O)N2CCCCCC2)cc1	0	23	5	-7	i	nt
CC(C)NC(=O)Nc1ccc2c(c1)C(=O)N([C@@H](C)CO)C[C@H](C)[C@@H](CN(C)C)OCCCC[C@H](C)O2	nt	nt	109*	nt	nt	-1%[42 µM]
O=C(NCCN1CCOCC1)c1cc(-c2cccc(O)c2)on1	-2	12	-7	-1	i	nt
O=C(CCCn1ncn2c(cc3occc32)c1=O)N1CCc2ccccc2C1	-1	23	-3	-3	i	nt
COc1c(O)cccc1/C=N/NC(=O)Cn1ccnc1C	1	18	61*	4	i	-25%
O=C(CNCc1ccccn1)Nc1ccc([N+](=O)[O-])cc1C(=O)Nc1ccccc1F	-2	9	62*	1	i	28µM*
COc1ccc(CN(C)C[C@@H]2Oc3ccc(NC(=O)c4ccncc4)cc3C(=O)N([C@@H](C)CO)C[C@@H]2C)cc1	nt	nt	-2	nt	nt	nt
CCc1nnc(NC(=O)CSc2nncc(=O)n2N)s1	-3	25	-6	-2	i	nt
O=C1CCN(Cc2ccccc2)C=C1c1ccc(C(F)(F)F)cc1	0	nt	+	-3	nt	-18%
Cc1ccc(NC(=O)c2nnn(-c3ccc4c(c3)OCCO4)c2N)cc1	-1	nt	-3	nt	nt	nt
CCN(CC)S(=O)(=O)c1cccc(C(=O)N/N=C/c2ccc(O)c(O)c2O)c1	-6	nt	59*	-3	nt	19µM*
Cc1cccc(Nc2nc(N)nc(CCl)n2)c1C	nt	-1	nt	nt	i	nt
Cc1ccc(C(=O)Nc2nc(-c3ccccn3)cs2)cc1S(=O)(=O)N1CCOCC1	-4	nt	66*	-4	nt	24µM*	ARNT Alpha ctr-2=10*
CC(C)NC(=O)N(C)C[C@H]1OCCCC[C@H](C)Oc2ccc(NC(=O)Cc3ccccc3)cc2C(=O)N([C@H](C)CO)C[C@H]1C	nt	nt	106*	nt	nt	-3%[42 µM]
Cc1ccc(S(=O)(=O)Nc2ccc3c(c2)C(=O)N([C@H](C)CO)C[C@@H](C)[C@@H](CN(C)C(=O)Nc2ccc(C(F)(F)F)cc2)O3)cc1	nt	nt	2	nt	nt	nt
O=C(Nc1nc(-c2ccccn2)cs1)c1ccc(F)c(S(=O)(=O)N2CCOCC2)c1	0	nt	68*	9	nt	9µM*
Cc1nc(Nc2ccc(C(=O)O)cc2)nc(Nc2ccc(C(=O)O)cc2)c1[N+](=O)[O-]	-2	24	64*	nt	i	9.4µM*
CCN(CC)Cc1c(C(=O)OC(C)C)nnn1-c1nonc1N	0	23	-7	nt	i	nt
O=S(=O)(C(=CNc1ccccc1)S(=O)(=O)c1ccccc1)c1ccccc1	-2	13	nt	-3	i	nt
CCC(C)N(CCNC(=O)c1ccc2c(c1)NC(=O)c1ccccc1S2)C1CCCCC1 (centres undefined)	-7	13	9	-8	i	nt
CCN(CC)C(=O)CN(C)S(=O)(=O)c1cccc2nsnc12	-3	11	-2	0	i	nt
CCOc1cc(/C=C2\SC(=N)N(c3nccs3)C2=O)ccc1OCCN1CCOCC1	-3	20	51*	-3	i	70µM*
SMILES	CAL PDZ FP-1	AI-2 QS mod	ARNT-TACC3 inh	CAL PDZ FP-2	Rce1 inh	ARNT Alpha ctr-1	others
CNS(=O)(=O)c1ccc(CNC[C@H]2O[C@@H](n3cnc(C(N)=O)n3)[C@H](O)[C@@H]2O)cc1	1	nt	-12	-6	nt	nt
CC(=O)OCC(=O)[C@@]1(O)CC[C@H]2[C@@H]3CCC4=CC(=O)C=C[C@]4(C)[C@@]3(F)[C@@H](O)C[C@@]21C	-1	nt	-2	-4	nt	nt
CCSc1nnc(NC(=O)C2CCCCC2C(=O)O)s1 (centres undefined)	0	28	+	3	i	0%
COCc1cn(CC[C@H]2CC[C@@H](NC(=O)c3ccccc3)[C@H](CO)O2)nn1	nt	nt	-14	nt	nt	nt
C/C(CC(=O)NCc1ccccc1Cl)=N/NC(=O)c1ccccn1	-2	17	26*	nt	i	2%
O=C(Nc1nc(-c2ccncc2)cs1)c1ccco1	-2	14	7	5	i	nt	ARNT Alpha ctr-2=i
CC(C(=O)NCc1ccccc1)N1C(=O)CN(C)C(=O)c2ccccc21 (centres undefined)	-2	19	27	-4	i	nt
O=C(Nc1nc(-c2ccccn2)cs1)c1ccco1	0	32	59*	nt	i	26µM*	ARNT Alpha ctr-2=9.8*
CC(C)(C)c1ccc(OCC(=O)N2CCN(c3ccccn3)CC2)cc1	-2	nt	nt	5	nt	nt
C/C(CC(=O)NC1CCCCC1)=N\NC(=O)c1ccccn1	0	24	13	2	i	nt
CCN(CC)c1ccc(/C=N/NC(=O)c2ccc3nc[nH]c3c2)c(O)c1	2	-67	55*	0	nt	41µM*
Nn1c(SCc2nc3ccccc3[nH]2)nnc1-c1ccccc1	-2	0	5	-2	i	nt
NC(=O)CC(NC(=O)c1ccccc1)c1ccc(NCc2ccccn2)c([N+](=O)[O-])c1 (centres undefined)	0	39	65*	-2	i	-13%
COc1ccc(C2=Nn3c(nnc3-c3ccccc3OC)SC2)cc1OC	-5	23	18	-9	i	nt
C/C(=N\Nc1nc(N)cc(Cl)n1)c1ccc(Cl)c(Cl)c1	0	-4	9	nt	i	nt
O=C(NC(=O)N1CCN(c2ccc([N+](=O)[O-])cn2)CC1)c1ccccc1F	0	12	2	nt	i	nt
c1ccc(-c2nc3cc4ccccc4cc3[nH]2)nc1	-3	26	15*	-6	i	-36%
COc1ccc(-c2cnc3c(c2)C(=O)N([C@@H](C)CO)C[C@H](C)[C@H](CN(C)Cc2cccnc2)O3)cc1	nt	nt	-10	nt	nt	nt
O=C(O)CCNC(=O)/C(=C\C=C\c1ccccc1)NC(=O)c1ccccc1	-2	11	9	-4	i	nt
CCOCCc1nnc(NC(=O)Cc2ccccc2)s1	-1	16	3	0	i	nt
O=C(Cc1ccc(S(=O)(=O)N2CCCCC2)s1)Nc1ccc(F)cc1F	0	19	-1	6	i	nt
COc1ccc(Cc2nnc(N/N=C(\C)c3ccccc3)[nH]c2=O)cc1OC	0	14	47*	-1	i	-14%
O=C(CCN1C(=O)c2cccnc2C1=O)NC1CCCCCC1	-1	28	59*	-2	i	-13%
C/C(=N\NC(=O)c1ccncc1)C12CC3CC(CC(C3)C1)C2	-1	15	51*	-4	i	5%
COc1ccc(CCNC(=O)c2nc(-c3cccs3)no2)cc1OC	-3	13	-3	-7	i	nt

Compound activity (PubChem BioAssay)
